From ChEMBL document CHEMBL3588757, “Structure-based design, synthesis and biological testing of piperazine-linked bis-epipodophyllotoxin etoposide analogs” (Bioorg Med Chem, 2015)

Tests used:
Type in all cases: functional
[1] = tested on: SK-MEL-2; test: Cytotoxicity against human SK-MEL-2 cells assessed as cell growth at 50 uM by SRB assay; conditions: read-out: Activity
[2] = tested on: COLO 205; test: Cytotoxicity against human COLO205 cells assessed as cell growth at 0.05 uM by SRB assay; conditions: read-out: Activity
[3] = tested on: DU-145; test: Cytotoxicity against human DU145 cells assessed as cell growth at 0.05 uM by SRB assay; conditions: read-out: Activity
Procedure, shortened: (§1)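 Measured in the NCI-60 human tumour cell line panel using five-dose testing. Growth was recorded at each dose for each cell line, and a GI50 was derived for each line.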

[4] = tested on: SK-MEL-5; test: Cytotoxicity against human SK-MEL-5 cells by SRB assay
Procedure, shortened: (§2)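 NCI-60 panel screen; 5-dose testing giving GI50 per cell line, plus a single 10 µM one-dose test. Method details not given beyond the NCI screen.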

[5] = tested on: CAKI-1; test: Cytotoxicity against human Caki1 cells assessed as cell growth at 0.5 uM by SRB assay; conditions: read-out: Activity
[6] = tested on: SN12C; test: Cytotoxicity against human SN12C cells assessed as cell growth at 5 uM by SRB assay; conditions: read-out: Activity
[7] = tested on: TK-10; test: Cytotoxicity against human TK10 cells assessed as cell growth at 0.005 uM by SRB assay; conditions: read-out: Activity
[8] = tested on: UACC-257; test: Cytotoxicity against human UACC257 cells assessed as cell growth at 0.005 uM by SRB assay; conditions: read-out: Activity
[9] = tested on: MDA-MB-231; test: Cytotoxicity against human MDA-MB-231/ATCC cells assessed as cell growth at 0.005 uM by SRB assay; conditions: read-out: Activity
[10] = tested on: SNB-19; test: Cytotoxicity against human SNB19 cells assessed as cell growth at 0.5 uM by SRB assay; conditions: read-out: Activity
[11] = tested on: HCT-15; test: Cytotoxicity against human HCT15 cells assessed as cell growth at 0.5 uM by SRB assay; conditions: read-out: Activity; procedure, shortened: as §1
[12] = tested on: SF-268; test: Cytotoxicity against human SF268 cells by SRB assay; procedure, shortened: as §2
[13] = tested on: BT-549; test: Cytotoxicity against human BT549 cells assessed as cell growth at 50 uM by SRB assay; conditions: read-out: Activity
[14] = tested on: OVCAR-8; test: Cytotoxicity against human OVCAR8 cells assessed as cell growth at 0.005 uM by SRB assay; conditions: read-out: Activity
[15] = tested on: CCRF-CEM; test: Cytotoxicity against human CCRF-CEM cells assessed as cell growth at 50 uM by SRB assay; conditions: read-out: Activity
[16] = tested on: NCI-H322M; test: Cytotoxicity against human NCI-H322M cells assessed as cell growth at 0.5 uM by SRB assay; conditions: read-out: Activity
[17] = tested on: SK-MEL-2; test: Cytotoxicity against human SK-MEL-2 cells by SRB assay; procedure, shortened: as §2
[18] = tested on: SK-MEL-28; test: Cytotoxicity against human SK-MEL-28 cells assessed as cell growth at 5 uM by SRB assay; conditions: read-out: Activity
[19] = tested on: OVCAR-5; test: Cytotoxicity against human OVCAR5 cells assessed as cell growth at 0.5 uM by SRB assay; conditions: read-out: Activity
[20] = tested on: MCF7; test: Cytotoxicity against human MCF7 cells assessed as cell growth at 0.005 uM by SRB assay; conditions: read-out: Activity
[21] = tested on: SR; test: Cytotoxicity against human SR cells assessed as cell growth at 0.5 uM by SRB assay; conditions: read-out: Activity
[22] = tested on: 786-0; test: Cytotoxicity against human 786-0 cells assessed as cell growth at 0.05 uM by SRB assay; conditions: read-out: Activity
[23] = tested on: MDA-MB-468; test: Cytotoxicity against human MDA-MB-468 cells assessed as cell growth at 5 uM by SRB assay; conditions: read-out: Activity
[24] = tested on: A498; test: Cytotoxicity against human A498 cells assessed as cell growth at 50 uM by SRB assay; conditions: read-out: Activity
[25] = tested on: HOP-62; test: Cytotoxicity against human HOP62 cells assessed as cell growth at 0.05 uM by SRB assay; conditions: read-out: Activity; procedure, shortened: as §1
[26] = tested on: SW-620; test: Cytotoxicity against human SW620 cells assessed as cell growth at 0.005 uM by SRB assay; conditions: read-out: Activity
[27] = tested on: COLO 205; test: Cytotoxicity against human COLO205 cells assessed as cell growth at 5 uM by SRB assay; conditions: read-out: Activity
[28] = Cytotoxicity against human NCI-ADR-RES cells assessed as cell growth at 50 uM by SRB assay; conditions: read-out: Activity
[29] = tested on: UACC-62; test: Cytotoxicity against human UACC62 cells assessed as cell growth at 50 uM by SRB assay; conditions: read-out: Activity
[30] = tested on: U-251; test: Cytotoxicity against human U251 cells assessed as cell growth at 50 uM by SRB assay; conditions: read-out: Activity
[31] = tested on: NCI-H460; test: Cytotoxicity against human NCI-H460 cells by SRB assay; procedure, shortened: as §2
[32] = tested on: LOX IMVI; test: Cytotoxicity against human LOXIMVI cells assessed as cell growth at 0.05 uM by SRB assay; conditions: read-out: Activity
[33] = tested on: DU-145; test: Cytotoxicity against human DU145 cells assessed as cell growth at 5 uM by SRB assay; conditions: read-out: Activity; procedure, shortened: as §1
[34] = tested on: SNB-19; test: Cytotoxicity against human SNB19 cells assessed as cell growth at 5 uM by SRB assay; conditions: read-out: Activity
[35] = tested on: NCI-H226; test: Cytotoxicity against human NCI-H226 cells assessed as cell growth at 0.5 uM by SRB assay; conditions: read-out: Activity
[36] = tested on: OVCAR-4; test: Cytotoxicity against human OVCAR4 cells assessed as cell growth at 0.005 uM by SRB assay; conditions: read-out: Activity
[37] = tested on: UACC-62; test: Cytotoxicity against human UACC62 cells assessed as cell growth at 0.005 uM by SRB assay; conditions: read-out: Activity
[38] = tested on: IGROV-1; test: Cytotoxicity against human IGROV1 cells assessed as cell growth at 0.005 uM by SRB assay; conditions: read-out: Activity; procedure, shortened: as §1
[39] = tested on: SF-539; test: Cytotoxicity against human SF539 cells by SRB assay; procedure, shortened: as §2
[40] = tested on: SR; test: Cytotoxicity against human SR cells assessed as cell growth at 0.05 uM by SRB assay; conditions: read-out: Activity
[41] = tested on: MOLT-4; test: Cytotoxicity against human MOLT4 cells assessed as cell growth at 5 uM by SRB assay; conditions: read-out: Activity
[42] = tested on: SNB-75; test: Cytotoxicity against human SNB75 cells by SRB assay; procedure, shortened: as §2
[43] = tested on: MDA-MB-435; test: Cytotoxicity against human MDA-MB-435 cells assessed as cell growth at 0.05 uM by SRB assay; conditions: read-out: Activity
[44] = read-out: LC50 (the source's name)
[45] = read-out: pLC50 (the source's name) (converted)

COc1cc([C@@H]2c3cc4c(cc3[C@@H](NC(=O)CN3CCN(CCCCCCN5CCN(CC(=O)N[C@@H]6c7cc8c(cc7[C@@H](c7cc(OC)c(O)c(OC)c7)[C@H]7C(=O)OC[C@@H]76)OCO8)CC5)CC3)[C@H]3COC(=O)[C@H]23)OCO4)cc(OC)c1O
growth at 50 µM [1]: -15%
growth at 0.05 µM [2]: 99%
growth at 0.05 µM [3]: 103%
GI50 ([4]; read-out: GI50): 6.93 µM
CC50 [4, 44]: > 50 µM
TGI ([4]; read-out: TGI): > 50 µM
GI50 ([4]; read-out: pGI50 (converted)): 6.92 µM
CC50 [4, 45]: > 50.1 µM
TGI ([4]; read-out: pTGI (converted)): > 50.1 µM
growth at 0.5 µM [5]: 88%
growth at 5 µM [6]: 11%
growth at 0.005 µM [7]: 101%
growth at 0.005 µM [8]: 99%
growth at 0.005 µM [9]: 103%
growth at 0.5 µM [10]: 66%
growth at 0.5 µM [11]: 90%
GI50 ([12]; read-out: GI50): 1.38 µM
CC50 [12, 44]: > 50 µM
TGI ([12]; read-out: TGI): > 50 µM
GI50 ([12]; read-out: pGI50 (converted)): 1.38 µM
CC50 [12, 45]: > 50.1 µM
TGI ([12]; read-out: pTGI (converted)): > 50.1 µM
growth at 50 µM [13]: -40%
growth at 0.005 µM [14]: 110%
growth at 50 µM [15]: 7%
growth at 0.5 µM [16]: 93%
GI50 ([17]; read-out: GI50): 11.3 µM
CC50 [17, 44]: > 50 µM
TGI ([17]; read-out: TGI): 35.5 µM
GI50 ([17]; read-out: pGI50 (converted)): 11.2 µM
CC50 [17, 45]: > 50.1 µM
TGI ([17]; read-out: pTGI (converted)): 35.5 µM
growth at 5 µM [18]: 56%
growth at 0.5 µM [19]: 86%
growth at 0.005 µM [20]: 80%
growth at 0.5 µM [21]: 22%
growth at 0.05 µM [22]: 96%
growth at 5 µM [23]: 22%
growth at 50 µM [24]: -10%
growth at 0.05 µM [25]: 96%
growth at 0.005 µM [26]: 97%
growth at 5 µM [27]: 54%
growth at 50 µM [28]: 87%
growth at 50 µM [29]: -5%
growth at 50 µM [30]: -10%
GI50 ([31]; read-out: GI50): 0.261 µM
CC50 [31, 44]: > 50 µM
TGI ([31]; read-out: TGI): 9.45 µM
GI50 ([31]; read-out: pGI50 (converted)): 0.263 µM
CC50 [31, 45]: > 50.1 µM
TGI ([31]; read-out: pTGI (converted)): 9.55 µM
growth at 0.05 µM [32]: 88%
growth at 5 µM [33]: 14%
growth at 5 µM [34]: 15%
growth at 0.5 µM [35]: 73%
growth at 0.005 µM [36]: 85%
growth at 0.005 µM [37]: 97%
growth at 0.005 µM [38]: 111%
GI50 ([39]; read-out: GI50): 0.898 µM
CC50 [39, 44]: > 50 µM
TGI ([39]; read-out: TGI): 3.57 µM
GI50 ([39]; read-out: pGI50 (converted)): 0.891 µM
CC50 [39, 45]: > 50.1 µM
TGI ([39]; read-out: pTGI (converted)): 3.55 µM
growth at 0.05 µM [40]: 64%
growth at 5 µM [41]: 6%
GI50 ([42]; read-out: GI50): 0.957 µM
CC50 [42, 44]: > 50 µM
TGI ([42]; read-out: TGI): 12.8 µM
GI50 ([42]; read-out: pGI50 (converted)): 0.955 µM
CC50 [42, 45]: > 50.1 µM
TGI ([42]; read-out: pTGI (converted)): 12.9 µM
growth at 0.05 µM [43]: 96%
